Square brackets hold non-standard residues; d marks the D form. Peptide text beside a SMILES is read from it. * marks the point of attachment. NMeF = CN[C@@H](Cc1ccccc1)C(=O)O; NMeV = CN[C@H](C(=O)O)C(C)C; X1 = C#CCCCC[C@H](C)C(=O)*; X2 = C#CCCC/C=C(\C)C(=O)* Some results are limits rather than exact numbers.

Common to all, as to type: functional, organism-based
The subject of one test is Leishmania donovani. Kind of test: Antileishmanial activity against Leishmania donovani LD-1S/MHOM/SD/00-1S amastigotes after 72 hrs by PicoGreen fluorescence assay. The gist of the method:
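Axenic amastigotes of WHO reference strain LD-1S/MHOM/SD/00-strain 1S; assay run as in earlier work.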

The test system of another test is Trypanosoma cruzi. Kind of test: Antiparasitic activity against Trypanosoma cruzi Tulahuen C4 infected african green monkey Vero cells expressing beta-galctosidase after 5 days. As to conditions: 120 h. The gist of the method: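 Parasite is a transgenic β-galactosidase-expressing Trypanosoma cruzi, Tulahuen strain clone C4; assay run as in earlier work.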
In a further test the test system is Plasmodium falciparum. Kind of test: Antimalarial activity against chloroquine-resistant Plasmodium falciparum Indochina W2 infected human erythrocytes assessed as uptake of PicoGreen after 48 hrs. As to conditions: Indochina W2, 48 h.

In the test with Leishmania donovani, `C[C@@H]1[C@H](O)[C@@H](C)/C=C/C=C/C=C/C=C/C=C/C=C/C=C/[C@H](O[C@@H]2O[C@H](C)[C@@H](O)[C@H](N)[C@@H]2O)C[C@@H]2O[C@](O)(C[C@@H](O)C[C@@H](O)[C@H](O)CC[C@@H](O)C[C@@H](O)CC(=O)O[C@H]1C)C[C@H](O)[C@H]2C(=O)O` [AMPHOTERICIN B] yielded an IC50 of 0.1 µM.
Consider `C#CCCCC[C@H](C)C(=O)N(C)[C@H](C(=O)N(C)[C@H](C(=O)N(C)[C@H](C(=O)N(C)[C@@H](Cc1ccccc1)C(N)=O)C(C)C)C(C)C)C(C)C` [DRAGONAMIDE A] (X1-[NMeV][NMeV][NMeV][NMeF]-NH2), for which the IC50 was 6.5 µM in the test on Leishmania donovani, more than 10 µM with Trypanosoma cruzi and more than 10 µM in the test on Plasmodium falciparum.
For the molecule `C#CCCCC[C@H](C)C(=O)N(C)[C@H](C(=O)N(C)[C@H](C(=O)N(C)[C@H](C(=O)N(C)[C@H](C(N)=O)C(C)C)C(C)C)C(C)C)C(C)C` [DRAGONAMIDE B] (X1-[NMeV][NMeV][NMeV][NMeV]-NH2), the IC50 in the test with Leishmania donovani, in the test on Trypanosoma cruzi and in the test on Plasmodium falciparum was more than 10 µM each time.
`C#CCCC/C=C(\C)C(=O)N(C)[C@H](C(=O)N(C)[C@H](C(=O)N(C)[C@H](C(=O)N(C)[C@@H](Cc1ccccc1)C(N)=O)C(C)C)C(C)C)C(C)C` [DRAGONAMIDE E] (X2-[NMeV][NMeV][NMeV][NMeF]-NH2): the IC50 with Leishmania donovani is 5.1 µM; in the test on Trypanosoma cruzi it was more than 10 µM; with Plasmodium falciparum, more than 10 µM.
For the molecule `C/C(=C\C=C\C[C@H](C)C(Cl)(Cl)Cl)C(=O)N[C@H](c1nccs1)C(C)C` [HERBAMIDE B], the IC50 was 5.9 µM with Leishmania donovani, more than 10 µM with Trypanosoma cruzi and more than 10 µM in the test on Plasmodium falciparum.
`CC1CS(=O)(=O)CCN1/N=C/c1ccc([N+](=O)[O-])o1` (centres undefined) [NIFURTIMOX] returned an IC50 with Trypanosoma cruzi of 13.5 µM.

The IC50 is the concentration that inhibits the measured activity by half.

Source of the values: ChEMBL document CHEMBL1154850, “Dragonamide E, a modified linear lipopeptide from Lyngbya majuscula with antileishmanial activity” (J Nat Prod, 2010).
